Compound activity from PubChem.
This is a sample that favours compounds with a hit; in the whole collection about 4.6% have one here.
TAAR1 agonist: agonists of human TAAR1. Q96RJ0. CHO RD-HGA16 TAAR1, Fluo-8 calcium fluorescence; vehicle wells 0%, saturating PEA agonist 100%. activation, % at 3 µM. actives 0.99% (n = 360,000). AID 624467;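 active = activation above the mean activation of all test compounds in the run plus 3 SD, cut at about 38% in these data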
Target sequence (Q96RJ0 whole entry, looked up): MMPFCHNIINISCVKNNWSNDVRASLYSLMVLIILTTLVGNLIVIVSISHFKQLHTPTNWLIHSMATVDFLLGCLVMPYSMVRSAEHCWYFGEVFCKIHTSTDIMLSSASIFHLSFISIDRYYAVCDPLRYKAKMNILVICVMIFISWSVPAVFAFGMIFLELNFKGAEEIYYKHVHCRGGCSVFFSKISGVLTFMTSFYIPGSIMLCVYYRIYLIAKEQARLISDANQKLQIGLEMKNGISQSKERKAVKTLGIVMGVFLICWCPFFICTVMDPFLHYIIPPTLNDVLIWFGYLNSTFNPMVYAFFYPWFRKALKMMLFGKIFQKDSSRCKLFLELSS
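Repeats: no replicates (n 1) | Material: CHO-derived RD-HGA16 cells with stable Gα16 and human TAAR1 | Technique: Kinetic Fluo-8 calcium fluorescence | Schedule: 17-24 h seeding, 75 min 37 °C dye, 30 min RT | Evaluation: % activation from peak over basal fluorescence ratio, DMSO-to-PEA scaled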
OX1R antag-1: blocks the human orexin 1 receptor; actives 0.43% (n = 330,000); inhibition, % at 5 µM; CHO/OX1R cells, Fluo-8 calcium fluorescence, orexin A;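 active = inhibition above its plate's threshold, mean inhibition of all tested compounds on the plate plus 3 SD, cut at about 37% in these data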;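 note: 0% = orexin A challenge wells and 100% = SB-334867-A antagonist wells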
OX1R antag-2: OX1R (human) antagonism | O43613 | OX1R-expressing cells, FRET antagonist read-out | inhibition, % at 6.6 µM | actives 1.8% (n = 330,000); in the data active = inhibition mostly above about 38%, no sharp cut-off; inactive = mostly below about 40%;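 note: 0% = agonist challenge alone and 100% = reference antagonist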
GPR7 antag: blocks human GPR7 receptor signaling; inhibition, % at 4.4 µM; GPR7-expressing cells, fluorescence antagonist assay; actives 1.1% (n = 290,000); P48145; in the data active = inhibition above about 16%, passing the limit was not always enough;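 note: cells stimulated with the agonist NPW; 0% = agonist with vehicle and 100% = vehicle without agonist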
Target sequence (P48145 whole entry, looked up): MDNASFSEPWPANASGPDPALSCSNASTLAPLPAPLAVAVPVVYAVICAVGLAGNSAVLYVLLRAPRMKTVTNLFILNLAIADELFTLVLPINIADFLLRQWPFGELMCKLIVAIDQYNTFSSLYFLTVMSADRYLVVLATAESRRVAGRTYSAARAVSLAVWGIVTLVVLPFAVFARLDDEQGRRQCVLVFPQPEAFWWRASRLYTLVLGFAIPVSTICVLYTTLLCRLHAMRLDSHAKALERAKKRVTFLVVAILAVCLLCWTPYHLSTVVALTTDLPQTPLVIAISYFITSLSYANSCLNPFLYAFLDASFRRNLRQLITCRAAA
CHO parental Ca: counter-screen for OX1R antagonists: effect in parental CHO cells | parental CHO-K1, ATP-induced calcium, Fluo-8 fluorescence | inhibition, % at 5.6 µM | actives 0.63% (n = 330,000) | AID 463079;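 active = inhibition above that plate's mean sample inhibition plus 3 SD, cut at about 26% in these data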;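 note: 0% = ATP-challenged DMSO wells and 100% = DMSO wells without ATP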
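Assay system: parental CHO cells; Read-out basis: percent inhibition of ATP-evoked calcium rise, normalized to controls; Benchmarks: ATP and no-ATP DMSO wells; Compound dosing: single nominal dose of 5.6 µM per compound; Signal: Fluo-8 calcium dye fluorescence; Also added: ATP as calcium-mobilizing challenge; Repeats: singlicate.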
TAAR1 antagonist: human TAAR1 antagonism. CHO RD-HGA16 TAAR1, Fluo-8 calcium fluorescence, antagonist. inhibition, % at 3 µM. actives 1.5% (n = 360,000);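 active = inhibition above a per-plate cutoff, the mean inhibition of test compounds on that plate plus 3 SD, cut at about 49% in these data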;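 note: 0% = DMSO plus EC80 beta-PEA response and 100% = DMSO alone without agonist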
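System: CHO RD-HGA16 cells bearing hTAAR1. Reagent: EC80 β-phenethylamine stimulus. Schedule: seeding 17-24 h prior, 75-min 37 °C, 30-min RT dye loading. Signal: Fluo-8 intracellular calcium dye fluorescence, real-time kinetic reads. Read-out: % inhibition from peak post-agonist over basal fluorescence ratio. Benchmarks: vehicle wells and EC80 agonist wells. Replicates: n of 1.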
The depositor's hits bear a star; . = not tested or not shown.

SMILES	TAAR1 agonist	OX1R antag-1	OX1R antag-2	GPR7 antag	CHO parental Ca	TAAR1 antagonist
Cc1csc2ncnc(N3CCN(S(=O)(=O)c4cccc(C(F)(F)F)c4)CC3)c12	3	20	56*	-14	59*	35
COC(=O)C1=C(C)N(Cc2ccccc2C(F)(F)F)C(=NCc2ccccc2)NC1c1cccc(F)c1 (stereo unspecified)	6	.	.	.	.	-12
O=C(NCCn1cc(SCc2ccc(F)cc2)c2ccccc21)c1ccccc1F	.	9	29	-10	71*	.
CC(=O)c1ccc(NC(=O)CO/N=C(\C)c2cccs2)cc1	0	-17	10	20*	-3	1
COc1ccccc1NC(=O)COC(=O)c1oc2ccccc2c1C	-1	-1	51*	0	-30	4
Cc1[nH]c(=O)[nH]c(=O)c1CCSSCCc1c(C)[nH]c(=O)[nH]c1=O	3	.	.	.	.	-19
CC1CC(C)CN(C(=O)COC(=O)c2cc([N+](=O)[O-])ccc2N2CCOCC2)C1 (stereo unspecified)	4	-49	53*	.	-12	-14
C=CCCC1CN(Cc2ccc(OC)cc2)S(=O)(=O)c2c(cccc2N2CCCC2)O1 (stereo unspecified)	-1	.	.	.	.	-72
Cc1onc(-c2c(F)cccc2Cl)c1-c1ncc(-c2ccc(Cl)cc2)o1	2	.	.	.	.	1
COc1ccccc1CNC(=O)C1CCCN(S(=O)(=O)c2cccc3nsnc23)C1 (stereo unspecified)	1	-16	28	6	-24	-6
C#CCN1C(=O)S/C(=C/C=C/c2ccc(N(C)C)cc2)C1=O	24	79*	21	15	72*	34
O=C(NCc1ccco1)c1ccc(-c2ccc(F)c(F)c2)c2ccoc12	0	.	.	.	.	8
O=C(CN1C(=O)COc2ccccc21)N1CCCC1	2	-2	4	10	-7	7
O=[N+]([O-])c1cnccc1Nc1cccc(F)c1	0	-8	75*	-9	-6	5
COc1ccc(/C=C2\Oc3cc(OCC(=O)N4CCC[C@H]4C(=O)O)ccc3C2=O)cc1OC	.	-4	51*	5	-11	.
O=C(O)c1ccc(N/N=C/c2cc(Br)cs2)cc1	38*	3	-5	8	8	7
Cc1cccc(C2=CC(=O)CC(C)(C)C2=O)c1	5	.	.	.	.	-9
COc1cccc(CNC(=O)c2ccc(CS(=O)Cc3ccccc3Cl)o2)c1 (stereo unspecified)	10	.	.	.	.	16
O=C1NC(=S)NC1(c1ccccc1)c1ccccc1	4	.	.	.	.	-12
CCc1ccc(/C=C2\SC(=S)N(CCCC(=O)N(CCO)c3ccccc3)C2=O)cc1	0	.	.	.	.	23
CC(=O)c1c(C)[nH]c(C(=O)CSc2nc3ccccc3n2C)c1C	24	78*	108*	9	51*	55*
C=CC[n+]1ccc(/C=C2\C=Cc3cc(C)ccc3N2CC)c2ccccc21	.	.	.	26*	.	.
Nc1nnnn1/N=C\c1ccc(Cl)c([N+](=O)[O-])c1	0	7	65*	-5	9	-1
CCN(CC)S(=O)(=O)c1cccc(NC(=O)c2ccc(SC)cc2OC)c1	5	1	33	-7	-7	52*
Cc1cccc(N2C(=O)c3cccc(Oc4ccc(Cl)cc4)c3C2=O)c1	38*	-16	4	-9	-11	26
SMILES	TAAR1 agonist	OX1R antag-1	OX1R antag-2	GPR7 antag	CHO parental Ca	TAAR1 antagonist
COC(=O)C1=C(C)N(Cc2ccc(C(F)(F)F)cc2)C(=NCc2ccccc2C(F)(F)F)NC1c1ccccc1C(F)(F)F (stereo unspecified)	2	.	.	.	.	-21
COc1ccc2[nH]c3c(N4CCC(O)(c5cccc(C(F)(F)F)c5)CC4)ncnc3c2c1	14	-14	13	-1	-6	51*
O=C(O)c1ccc(N2CCN(C(c3ccccc3)c3ccccc3)CC2)c([N+](=O)[O-])c1	0	-6	-4	-12	4	30
CCN(CC)C(=O)CN(c1cc(Cl)ccc1OC)S(=O)(=O)c1ccc(C)c([N+](=O)[O-])c1	-1	39	74*	12	3	19
O=C(COc1ccccc1)NNC(=O)COc1ccc([N+](=O)[O-])cc1	0	9	12	-8	-3	12
Cc1cccc(OCc2nnc(SCC(=O)N(C(C)C)C(C)C)n2Cc2ccco2)c1C	15	8	36*	-4	-36	-12
Cc1ccc(S(=O)(=O)N2CCN(c3ccnc4cc(Cl)ccc34)CC2)cc1	1	53*	31	14	56*	45
CCCn1cc(C(=O)Nc2ccc(Oc3cccnc3)cc2)c2ccccc21	0	.	.	.	.	18
O=C1NC(=O)/C(=C/c2ccc(-c3cc(C(=O)O)ccc3Cl)o2)S1	5	-10	3	2	-3	-6
c1ccc2c(c1)CNc1ccccc1-2	-1	.	.	.	.	-14
COc1ccc2oc(=N)c(C(=O)Nc3ccccc3)cc2c1	0	-4	76*	-4	10	5
CNc1ncnc2c1ncn2[C@H]1CN(CCc2ccccc2)C[C@@H](CO)O1	21	.	.	.	.	-20
COc1cccc(CN2CC(C(=O)N3CCN(c4ccc(Cl)cc4)CC3)CCC2=O)c1 (stereo unspecified)	0	-24	17	-4	-21	1
COc1cccc(COC(=O)Nc2ccccc2)c1OC	-1	.	.	.	.	-14
COc1ccc(O)c(/C=N/n2c(-c3ccco3)csc2=Nc2cccnc2)c1	4	-13	16	-8	-22	49*
COc1ccc(NC(=O)c2ccc3[nH]c(C)c(C)c3c2)c(OC)c1	2	19	50*	7	-7	0
CN(c1ccc(NC(=O)Cc2cn(C)c3ccccc23)cc1)c1ccccn1	-2	.	.	.	.	1
Cc1ccsc1/C=N/NC(=O)c1ccncc1	4	-13	11	-1	2	-5
Cc1cc(C(=O)CSc2nnc(-c3ccco3)o2)c(C)n1CC1COc2ccccc2O1 (stereo unspecified)	0	.	.	20*	.	3
CC(=O)Oc1c(C)c(=O)n(C)c2ccccc12	0	-13	7	10	-11	14
FC(F)Sc1ccc(NC(=S)NC(c2ccccc2)c2ccccc2)cc1	15	23	41*	2	39*	11
CC(C)CC1O[C@@H](C)[C@@H]2CN3CCc4c([nH]c5ccccc45)[C@@H]3C[C@@H]2N1C (stereo partly specified)	2	.	.	.	.	-22
CCOc1ccccc1N1CCN(C(=O)c2cccc(-c3ccc(O)cc3)c2)CC1	14	-6	19	-10	-12	51*
CN(CCO)c1cc(Sc2nc3ccccc3s2)c2nonc2c1[N+](=O)[O-]	18	70*	67*	-11	88*	39
Cc1cc(C(C)(C)C)oc1C(=O)N(CC(=O)NC1CCCC1)c1c(C)cccc1C	12	42*	77*	17	46*	30
COc1ccc(NC(=O)CN(C)C(=O)c2cccc(S(=O)(=O)N3CCN(C)CC3)c2)cc1	1	-2	10	.	4	-1
